Laboratory results published in publication PMC2850055 (Analytical chemistry, 2009).
Entries after “also recorded” stand apart in the source; their conditions may differ. Starred links: 1 amine or outer side, 2 acyl side, 3 side chain; linkers in the order of their positions; H or OH if unused. Non-standard residues stand in square brackets, D forms with d. Residues, ends and D or L forms follow the SMILES beside them. *: point of attachment. X2 = CCC(=O)CC1CC(C)CC(C(=O)[*:2])N1[*:1]; X1 = CCCCCCCCC(C)C(=O)*; Aib = CC(C)(N)C(=O)O; X3 = CC(CN(C)CCO)N*

How the values were obtained:
[1] = biological target: AQP4 (M23 isoform) in transfected TNC1 cells (Rattus norvegicus, UniProt P47863); assay: Calcein fluorescence quenching cell volume assay in AQP4-transfected TNC1 cells; format: cell-based; conditions: 20 uM
Procedure, shortened: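 Rat TNC1 astrocytoma cells were stably co-transfected with rat AQP4 M23 (aa23–323) cDNA and a puromycin-resistance vector, then maintained in 2 μg/mL puromycin. Cells were plated at 12 000 per well and loaded with 10 μM calcein-AM for 45 min at 37 °C. Test compound was given for 15 min at 20 μM final. Calcein fluorescence (490/520 nm) was recorded every 0.5 s through a hyperosmolar NaCl challenge and isosmotic restoration. Shrinkage time constant came from an exponential fit.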

[2] = system: vesicles from TNC1-untransfected cells; assay: Stopped-flow light scattering in vesicles from untransfected TNC1 cells; format: biochemical, rat; conditions: 20 μM, data not shown
Procedure, shortened: (§1)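 Plasma membrane vesicles from rat TNC1 cells were made by homogenisation in sucrose/EDTA/protease-inhibitor buffer (pH 7.2), a 4000g 15 min spin, then pelleting of the supernatant at 17 000g for 45 min. Vesicles at 0.5 mg protein/mL in 50 mM sucrose, 10 mM Tris-HCl pH 7.4 were preincubated 15 min with test compound. Stopped-flow mixing imposed a 250 mOsm inward sucrose gradient. Volume decrease was followed by 90° scatter at 530 nm, and time constant was computed.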

[3] = biological target: T1, AQP1 (native, erythrocytes) (Rattus norvegicus, UniProt P29975); assay: Stopped-flow light scattering water transport in erythrocytes; format: cell-based
T1 sequence (P29975 1-269): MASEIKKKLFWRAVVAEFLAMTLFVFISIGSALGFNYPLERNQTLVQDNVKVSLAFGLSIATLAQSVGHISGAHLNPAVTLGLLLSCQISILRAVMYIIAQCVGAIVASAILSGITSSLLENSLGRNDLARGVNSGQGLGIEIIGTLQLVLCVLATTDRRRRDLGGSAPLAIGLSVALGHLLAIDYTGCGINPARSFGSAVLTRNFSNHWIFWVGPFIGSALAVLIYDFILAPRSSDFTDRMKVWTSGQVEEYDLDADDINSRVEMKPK
Procedure, shortened: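 Erythrocytes came from heparinised Wistar rat blood, were washed three times in PBS (800g, 4 °C, 10 min) and used within 24 h. At 1% haematocrit in PBS they were preincubated 15 min with test compound, then stopped-flow mixed with equal-volume hyperosmolar PBS to give a 250 mOsm inward gradient. Shrinkage was recorded by light scattering at 600 nm at 12 °C.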

AQP4 = AQP4 (Rattus norvegicus, UniProt P47863); format: biochemical
Procedure, shortened: as §1

[4] = system: primary mouse astrocytes expressing endogenous AQP4; assay: Calcein fluorescence quenching cell volume assay in primary mouse astrocytes; format: cell-based; conditions: for alteration of water flux kinetics / cell volume regulation (RVI, RVD, shrinkage): 20 μM, 15 min incubation, osmotic shock
[5] = system: AQP1-expressing fibroblasts (2497 cells); assay: Calcein fluorescence quenching cell volume assay in 2497 fibroblasts; format: cell-based, mouse; conditions: 0.2 mM, 3 min preincubation, hyperosmotic challenge
Procedure, shortened: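 Mouse 2497 fibroblasts with endogenous AQP1 were grown in DMEM with 10% FBS at 37 °C. Cells were plated at 12 000 per well and assayed 24–48 h later at 80–85% confluence. They were loaded with 10 μM calcein-AM for 45 min at 37 °C and preincubated with the agent before the osmotic step. Fluorescence was read at ex 490/em 520 nm every 0.5 s: 15 s baseline, 35 s after hyperosmolar PBS (0.5 M NaCl), then 40 s after water. Shrinkage time constant came from an exponential fit.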

Chain of AQP4 (P47863 23-323): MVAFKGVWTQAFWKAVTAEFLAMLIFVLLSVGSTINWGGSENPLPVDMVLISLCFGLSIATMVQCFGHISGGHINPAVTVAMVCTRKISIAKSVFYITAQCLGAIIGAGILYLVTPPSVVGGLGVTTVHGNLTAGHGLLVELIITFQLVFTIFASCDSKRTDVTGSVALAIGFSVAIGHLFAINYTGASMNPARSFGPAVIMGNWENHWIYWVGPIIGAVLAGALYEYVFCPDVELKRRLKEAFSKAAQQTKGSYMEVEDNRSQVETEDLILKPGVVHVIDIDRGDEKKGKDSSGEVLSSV
Chain of AQP4 (M23 isoform) in transfected TNC1 cells (P47863 23-323): as above

## CCCCCn1cc2c3c(cccc31)C1C=C(C)CN(C)[C@@H]1C2.Cc1ccc(C(=O)OC(C(=O)O)C(OC(=O)c2ccc(C)cc2)C(=O)O)cc1 (stereo not shown) [NSC600681]
[1]
  AQP4-mediated cell shrinkage time constant: significantly longer

## CCC[CH2][Sn]([CH2]CCC)([CH2]CCC)[O]c1cc(Cl)c(Cl)cc1Cl [NSC164914, tributyl-(2,4,5-trichlorophenoxy)stannane]
[2]
  reduction of shrinkage kinetics: no significant reduction
[3]
  effect on AQP1: inhibitory effects
[3]; 40 μM
  inhibition of the shrinkage rate: ~ 64%
AQP4
  effect on AQP4: inhibitory effects
[4]
  alteration of water flux kinetics / cell volume regulation (RVI, RVD, shrinkage): affected shrinkage rate

## COc1ccc(CCN2CCC(Nc3nc4ccccc4n3Cc3ccc(F)cc3)CC2)cc1 [astemizole]
[4]
  alteration of water flux kinetics / cell volume regulation (RVI, RVD, shrinkage): Altered cell volume regulation

## CCC[CH2][Pb]([Cl])([CH2]CCC)[CH2]CCC [NSC168597, tributyl-chloroplumbane]
[3]
  effect on AQP1: inhibitory effects
AQP4
  effect on AQP4: inhibitory effects

## [Cl][Hg][Cl] [HgCl2, mercuric chloride]
[5]
  reduction of the cell shrinkage rate: 52.7 ± 3%
[4]; astrocytes pretreated with 0.2 mM, 3 min
  effect on time course/kinetics of cell shrinkage: did not change significantly; also recorded: lack of effect

## OCCN1CCN(CCCN2c3ccccc3Sc3ccc(C(F)(F)F)cc32)CC1 [fluphenazine]
[4]
  alteration of water flux kinetics / cell volume regulation (RVI, RVD, shrinkage): Altered cell volume regulation

## CCCCCCCCC(C)C(=O)N1CCCC1C(=O)N1C(CC(=O)CC)CC(C)CC1C(=O)NC(C)C(=O)NC(C)(C)C(=O)NC(C)(C)C(=O)NC(C(=O)NC(C)C(=O)NC(C)(C)C(=O)NC(C)(C)C(=O)NC(C)CN(C)CCO)C(C)CC (stereo not shown) [NSC301460, trichopolin] (X1-P[X2]A[Aib][Aib]IA[Aib][Aib]-X3; configuration not given here)
[4]
  alteration of water flux kinetics / cell volume regulation (RVI, RVD, shrinkage): affected shrinkage rate
